Laboratory results reported in ChEMBL document CHEMBL4130550, “Antiproliferative Dimeric Aporphinoid Alkaloids from the Roots of Thalictrum cultratum” (J Nat Prod, 2017).
The source made the active and inactive calls. The calls are words filed in the database; no cut-off is given here.

What was measured:
HL-60 [1] = assay: Induction of morphological changes in human HL60 cells assessed as cell shrinkage at 0.06 to 1.5 uM after 24 hrs by Hoechst 33258 staining based fluorescence microscopic analysis; assay type: functional
HL-60 [2] = assay: Induction of apoptosis in human HL60 cells assessed as late apoptotic cells at 1.5 uM after 72 hrs by Annexin-V-FITC/propidium iodide staining based flow cytometric method (reference value: 2.53%); assay type: functional
HL-60 [3] = assay: Cell cycle arrest in human HL60 cells assessed as accumulation at G2 phase at 0.3 uM after 24 hrs by propidium iodide staining based flow cytometric method (reference value: 30.93%); assay type: functional
PC-3 = assay: Antiproliferative activity against human PC3 cells by MTT assay; assay type: functional, cell-based
How it was run: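 PC-3 (ATCC) in supplemented RPMI-1640 with 10% FBS at 37 °C, 5% CO2. Log-phase cells get graded concentrations in triplicate. MTT (5 mg/mL solution) is added for a further 4 h, then dissolved in DMSO and read at 490 nm. IC50 is from the average of three parallel experiments. Negative reference is 0.1% DMSO.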

HL-60 [4] = assay: Induction of apoptosis in human HL60 cells assessed as necrotic cells at 1.5 uM after 24 hrs by Annexin-V-FITC/propidium iodide staining based flow cytometric method (reference value: 0.47%); assay type: functional
HL-60 [5] = assay: Induction of apoptosis in human HL60 cells assessed as late apoptotic cells at 1.5 uM after 24 hrs by Annexin-V-APC/7-AAD staining based flow cytometric method (reference value: 1.99%); assay type: functional
How it was run: (§1)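 HL-60 are seeded overnight in six-well plates, then treated in triplicate with 0.06, 0.3 or 1.5 μM, or untreated, for 24 h. Cells are washed in PBS and taken up in annexin V binding buffer. Annexin V-APC is added for 15 min in the dark at 25 °C, and 7-AAD just before flow cytometry. Early apoptosis is annexin V-APC only; late apoptosis is annexin V-APC/7-AAD.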

HL-60 [6] = assay: Induction of apoptosis in human HL60 cells assessed as early apoptotic cells at 1.5 uM after 72 hrs by Annexin-V-FITC/propidium iodide staining based flow cytometric method (reference value: 2.8%); assay type: functional
HL-60 [7] = assay: Induction of morphological changes in human HL60 cells assessed as chromatin condensation at 0.06 to 1.5 uM after 24 hrs by Hoechst 33258 staining based fluorescence microscopic analysis; assay type: functional, cell-based
HL-60 [8] = assay: Induction of apoptosis in human HL60 cells assessed as late apoptotic cells at 0.06 uM after 24 hrs by Annexin-V-APC/7-AAD staining based flow cytometric method (reference value: 1.99%); assay type: functional; how it was run: as §1
HL-60 [9] = assay: Induction of apoptosis in human HL60 cells assessed as live cells at 1.5 uM after 72 hrs by Annexin-V-FITC/propidium iodide staining based flow cytometric method (reference value: 94.19%); assay type: functional
HL-60 [10] = assay: Induction of apoptosis in human HL60 cells assessed as necrotic cells at 1.5 uM after 48 hrs by Annexin-V-FITC/propidium iodide staining based flow cytometric method (reference value: 0.47%); assay type: functional
HL-60 [11] = assay: Induction of apoptosis in human HL60 cells assessed as early apoptotic cells at 1.5 uM after 24 hrs by Annexin-V-FITC/propidium iodide staining based flow cytometric method (reference value: 2.8%); assay type: functional
HL-60 [12] = assay: Cell cycle arrest in human HL60 cells assessed as accumulation at G2 phase at 0.06 uM after 24 hrs by propidium iodide staining based flow cytometric method (reference value: 30.93%); assay type: functional
HL-60 [13] = assay: Induction of mitochondrial membrane potential loss in human HL60 cells assessed as intact mitochondrial membrane potential at 0.3 uM after 24 hrs by JC1 staining based flow cytometric method (reference value: 99.42%); assay type: functional
HL-60 [14] = assay: Cell cycle arrest in human HL60 cells assessed as accumulation at S phase at 1.5 uM after 24 hrs by propidium iodide staining based flow cytometric method (reference value: 25.75%); assay type: functional
HL-60 [15] = assay: Induction of mitochondrial membrane potential loss in human HL60 cells assessed as collapse of the mitochondrial membrane potential at 0.06 uM after 24 hrs by JC1 staining based flow cytometric method (reference value: 0.58%); assay type: functional

With `COc1cc2c(c(Oc3ccc(C[C@H]4c5cc(OC)c6c(c5CCN4C)OCO6)cc3)c1OC)C[C@H]1c3c(c(OC)c(OC)c(OC)c3-2)CCN1C` the Activity (HL-60 [1]) was “Active”, the Activity (HL-60 [2]) was 31.66% and the Activity (HL-60 [3]) was 21.47%. The IC50 (PC-3) was 5.59 µM, the Activity (HL-60 [4]) was 0.14% and the Activity (HL-60 [5]) was 47.95%. For the same compound, the Activity (HL-60 [6]) was 31.46%, the Activity (HL-60 [7]) was “Active” and the Activity (HL-60 [8]) was 8.18%. The Activity (HL-60 [9]) was 36.09%, the Activity (HL-60 [10]) was 0.57% and the Activity (HL-60 [11]) was 14.79%. The Activity (HL-60 [12]) was 24.33%, the Activity (HL-60 [13]) was 66.5% and the Activity (HL-60 [14]) was 48.45%. The Activity (HL-60 [15]) was 24.1%.
